Measured values taken from ChEMBL document CHEMBL1131215, “Anhydrolide macrolides. 1. Synthesis and antibacterial activity of 2,3-anhydro-6-O-methyl 11,12-carbamate erythromycin A analogues” (1998).
≈ marks a conversion by molar mass, not a printed value.

Legend:
Assay type in all cases: functional
Haemophilus influenzae = test: In vitro antibacterial activity against DILL strain of Haemophilus influenzae.
How it was run: (§1)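 MIC determined by standard agar dilution; values in μg/mL.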

Staphylococcus aureus [1] = test: In vitro antibacterial activity against A5177 strain of Staphylococcus aureus; how it was run: as §1
Staphylococcus aureus [2] = test: In vitro antibacterial activity against 6538P strain of Staphylococcus aureus; how it was run: as §1
Streptococcus pyogenes [3] = test: In vitro antibacterial activity against PIU 2548 strain of Streptococcus pyogenes; how it was run: as §1
Streptococcus pneumoniae [4] = test: In vitro antibacterial activity against 5649 strain of Streptococcus pneumoniae; how it was run: as §1
Streptococcus pneumoniae [5] = test: In vitro antibacterial activity against ATCC 6303 strain of Streptococcus pneumoniae; how it was run: as §1
[6] = In vitro antibacterial activity against A-5278 strain of Staphylococcus aureus; how it was run: as §1
Streptococcus pneumoniae [7] = test: In vitro antibacterial activity against 5979 strain of Streptococcus pneumoniae; how it was run: as §1
Streptococcus pyogenes [8] = test: In vitro antibacterial activity against 930 strain of Streptococcus pyogenes; how it was run: as §1
[9] = Streptococcus pneumoniae, ATCC 6303

With CC[C@H]1OC(=O)[C@H](C)[C@@H](O[C@H]2C[C@@](C)(OC)[C@@H](O)[C@H](C)O2)[C@H](C)[C@@H](O[C@@H]2O[C@H](C)C[C@H](N(C)C)[C@H]2O)[C@](C)(O)C[C@@H](C)C(=O)[C@H](C)[C@@H](O)[C@]1(C)O [ERYTHROMYCIN] as the compound, how does the MIC (Haemophilus influenzae) read?
The MIC was 4 µg/mL (≈ 5.45 µM).

What about the MIC (Staphylococcus aureus [1]; Staphylococcus aureus) of the same compound?
Its MIC is 3.1 µg/mL (≈ 4.22 µM).

And the MIC (Staphylococcus aureus [2]; Staphylococcus aureus)?
Its MIC is 0.2 µg/mL (≈ 0.273 µM).

What about the MIC (Streptococcus pyogenes [3]; Streptococcus pyogenes) of the same compound?
Its MIC is 3.1 µg/mL (≈ 4.22 µM).

And the MIC (Streptococcus pneumoniae [4]; Streptococcus pneumoniae)?
The MIC was 8 µg/mL (≈ 10.9 µM).

And the MIC (Streptococcus pneumoniae [5])?
The MIC was 0.06 µg/mL (≈ 0.0818 µM).

For CC[C@H]1OC(=O)/C(C)=C/[C@H](C)[C@@H](O[C@@H]2O[C@H](C)C[C@H](N(C)C)[C@H]2O)[C@@](C)(OC)C[C@@H](C)C(=O)[C@H](C)[C@H]2N(CCCOc3ccc4ccccc4c3)C(=O)O[C@]12C, which MIC (Haemophilus influenzae) is on record?
The MIC was 64 µg/mL (≈ 81.9 µM).

What about the MIC (Staphylococcus aureus [1]; Staphylococcus aureus) of the same compound?
Its MIC is 0.39 µg/mL (≈ 0.499 µM).

And the MIC ([6]; Staphylococcus aureus)?
The MIC was 25 µg/mL (≈ 32 µM).

What about the MIC (Staphylococcus aureus [2]; Staphylococcus aureus) of the same compound?
Its MIC is 0.2 µg/mL (≈ 0.256 µM).

And the MIC (Streptococcus pneumoniae [7])?
The MIC was 8 µg/mL (≈ 10.2 µM).

And the MIC (Streptococcus pyogenes [3]; Streptococcus pyogenes)?
Its MIC is 0.39 µg/mL (≈ 0.499 µM).

And the MIC (Streptococcus pyogenes [8]; Streptococcus pyogenes)?
Its MIC is 3.1 µg/mL (≈ 3.97 µM).

And the MIC (Streptococcus pneumoniae [4]; Streptococcus pneumoniae)?
Its MIC is 2 µg/mL (≈ 2.56 µM).

What about the MIC (Streptococcus pneumoniae [5]; [9]) of the same compound?
The MIC was 0.03 µg/mL (≈ 0.0384 µM).

Which MIC (Staphylococcus aureus [1]) does the source give for CC[C@H]1OC(=O)/C(C)=C/[C@H](C)[C@@H](O[C@@H]2O[C@H](C)C[C@H](N(C)C)[C@H]2O)[C@@](C)(OC)C[C@@H](C)C(=O)[C@H](C)[C@H]2N(CCc3ccc(Oc4ccccc4)cc3)C(=O)O[C@]12C (stereo in doubt; 14) here?
Its MIC is 3.1 µg/mL (≈ 3.91 µM).

And the MIC ([6]; Staphylococcus aureus)?
The MIC was 25 µg/mL (≈ 31.5 µM).

What about the MIC (Staphylococcus aureus [2]) of the same compound?
The MIC was 3.1 µg/mL (≈ 3.91 µM).

And the MIC (Streptococcus pneumoniae [7])?
The MIC was 8 µg/mL (≈ 10.1 µM).

What about the MIC (Streptococcus pyogenes [3]; Streptococcus pyogenes) of the same compound?
The MIC was 1.56 µg/mL (≈ 1.97 µM).

What about the MIC (Streptococcus pyogenes [8]; Streptococcus pyogenes) of the same compound?
The MIC was 6.2 µg/mL (≈ 7.82 µM).

And the MIC (Streptococcus pneumoniae [4])?
Its MIC is 2 µg/mL (≈ 2.52 µM).

What about the MIC (Streptococcus pneumoniae [5]) of the same compound?
Its MIC is 1 µg/mL (≈ 1.26 µM).

With CC[C@H]1OC(=O)/C(C)=C/[C@H](C)[C@@H](O[C@@H]2O[C@H](C)C[C@H](N(C)C)[C@H]2O)[C@@](C)(OC)C[C@@H](C)C(=O)[C@H](C)[C@H]2N(CCCOc3cccc4cccnc34)C(=O)O[C@]12C as the compound, how does the MIC (Haemophilus influenzae) read?
Its MIC is 8 µg/mL (≈ 10.2 µM).

And the MIC (Staphylococcus aureus [2]; Staphylococcus aureus)?
The MIC was 1.56 µg/mL (≈ 1.99 µM).

And the MIC (Streptococcus pneumoniae [7])?
Its MIC is > 16 µg/mL.

What about the MIC (Streptococcus pyogenes [3]; Streptococcus pyogenes) of the same compound?
The MIC was 0.2 µg/mL (≈ 0.256 µM).

And the MIC (Streptococcus pneumoniae [4]; Streptococcus pneumoniae)?
Its MIC is 2 µg/mL (≈ 2.56 µM).

What about the MIC (Streptococcus pneumoniae [5]; [9]) of the same compound?
Its MIC is < 0.004 µg/mL.

Which results are given for CC[C@H]1OC(=O)/C(C)=C/[C@H](C)[C@@H](O[C@@H]2O[C@H](C)C[C@H](N(C)C)[C@H]2O)[C@@](C)(OC)C[C@@H](C)C(=O)[C@H](C)[C@H]2N(CCCOc3ccncc3)C(=O)O[C@]12C?
MIC (Haemophilus influenzae): 16 µg/mL (≈ 21.9 µM); MIC (Staphylococcus aureus [1]; Staphylococcus aureus): 0.39 µg/mL (≈ 0.533 µM); MIC (Staphylococcus aureus [2]; Staphylococcus aureus): 0.39 µg/mL (≈ 0.533 µM); MIC (Streptococcus pyogenes [3]; Streptococcus pyogenes): 0.2 µg/mL (≈ 0.273 µM); MIC (Streptococcus pneumoniae [4]; Streptococcus pneumoniae): 1 µg/mL (≈ 1.37 µM); MIC (Streptococcus pneumoniae [5]; [9]): 0.03 µg/mL (≈ 0.041 µM)

Which MIC (Haemophilus influenzae) does the source give for CC[C@H]1OC(=O)/C(C)=C/[C@H](C)[C@@H](O[C@@H]2O[C@H](C)C[C@H](N(C)C)[C@H]2O)[C@@](C)(OC)C[C@@H](C)[C@@H]2NCCN3C(=O)O[C@@]1(C)[C@H]3[C@H]2C here?
The MIC was > 64 µg/mL.

What about the MIC (Staphylococcus aureus [1]; Staphylococcus aureus) of the same compound?
The MIC was 6.2 µg/mL (≈ 9.94 µM).

What about the MIC (Staphylococcus aureus [2]; Staphylococcus aureus) of the same compound?
Its MIC is 12.5 µg/mL (≈ 20 µM).

What about the MIC (Streptococcus pneumoniae [7]) of the same compound?
Its MIC is > 64 µg/mL.

What about the MIC (Streptococcus pyogenes [3]; Streptococcus pyogenes) of the same compound?
The MIC was 1.56 µg/mL (≈ 2.5 µM).

And the MIC (Streptococcus pneumoniae [4]; Streptococcus pneumoniae)?
The MIC was 2 µg/mL (≈ 3.21 µM).

And the MIC (Streptococcus pneumoniae [5]; [9])?
The MIC was 1 µg/mL (≈ 1.6 µM).

For CC[C@H]1OC(=O)/C(C)=C/[C@H](C)[C@@H](O[C@@H]2O[C@H](C)C[C@H](N(C)C)[C@H]2O)[C@@](C)(OC)C[C@@H](C)C(=O)[C@H](C)[C@H]2N(CCCc3ccccc3)C(=O)O[C@]12C (stereo in doubt; 11), which MIC (Staphylococcus aureus [1]) is on record?
The MIC was 25 µg/mL (≈ 35 µM).

And the MIC (Staphylococcus aureus [2])?
Its MIC is 25 µg/mL (≈ 35 µM).

And the MIC (Streptococcus pyogenes [3])?
Its MIC is 6.2 µg/mL (≈ 8.67 µM).

And the MIC (Streptococcus pyogenes [8]; Streptococcus pyogenes)?
The MIC was 25 µg/mL (≈ 35 µM).

For CCOCCCN1C(=O)O[C@]2(C)[C@@H](CC)OC(=O)/C(C)=C/[C@H](C)[C@@H](O[C@@H]3O[C@H](C)C[C@H](N(C)C)[C@H]3O)[C@@](C)(OC)C[C@@H](C)C(=O)[C@H](C)[C@@H]12, which MIC (Staphylococcus aureus [1]; Staphylococcus aureus) is on record?
The MIC was 1.56 µg/mL (≈ 2.28 µM).

What about the MIC (Staphylococcus aureus [2]; Staphylococcus aureus) of the same compound?
Its MIC is 1.56 µg/mL (≈ 2.28 µM).

What about the MIC (Streptococcus pyogenes [3]; Streptococcus pyogenes) of the same compound?
The MIC was 0.39 µg/mL (≈ 0.571 µM).

What about the MIC (Streptococcus pneumoniae [4]; Streptococcus pneumoniae) of the same compound?
The MIC was 2 µg/mL (≈ 2.93 µM).

And the MIC (Streptococcus pneumoniae [5]; [9])?
The MIC was 0.25 µg/mL (≈ 0.366 µM).

With CC[C@H]1OC(=O)/C(C)=C/[C@H](C)[C@@H](O[C@@H]2O[C@H](C)C[C@H](N(C)C)[C@H]2O)[C@@](C)(OC)C[C@@H](C)C(=O)[C@H](C)[C@H]2N(CCc3ccc(Oc4ccccc4)cc3)C(=O)O[C@]12C (stereo in doubt; 15) as the compound, how does the MIC (Staphylococcus aureus [1]) read?
The MIC was 25 µg/mL (≈ 31.5 µM).

And the MIC [6]?
Its MIC is 12.5 µg/mL (≈ 15.8 µM).

What about the MIC (Staphylococcus aureus [2]) of the same compound?
The MIC was 25 µg/mL (≈ 31.5 µM).

And the MIC (Streptococcus pyogenes [3])?
The MIC was 3.1 µg/mL (≈ 3.91 µM).

And the MIC (Streptococcus pyogenes [8])?
Its MIC is 6.2 µg/mL (≈ 7.82 µM).

What about the MIC (Streptococcus pneumoniae [4]) of the same compound?
The MIC was 8 µg/mL (≈ 10.1 µM).

And the MIC (Streptococcus pneumoniae [5])?
The MIC was 4 µg/mL (≈ 5.04 µM).

Which MIC (Haemophilus influenzae) does the source give for CC[C@H]1OC(=O)/C(C)=C/[C@H](C)[C@@H](O[C@@H]2O[C@H](C)C[C@H](N(C)C)[C@H]2O)[C@@](C)(OC)C[C@@H](C)C(=O)[C@H](C)[C@H]2N(CCCc3cnc4ccccc4c3)C(=O)O[C@]12C here?
Its MIC is 32 µg/mL (≈ 41.8 µM).

What about the MIC (Staphylococcus aureus [2]; Staphylococcus aureus) of the same compound?
The MIC was 1.56 µg/mL (≈ 2.04 µM).

What about the MIC (Streptococcus pyogenes [3]; Streptococcus pyogenes) of the same compound?
The MIC was 0.39 µg/mL (≈ 0.509 µM).

And the MIC (Streptococcus pneumoniae [4]; Streptococcus pneumoniae)?
The MIC was 4 µg/mL (≈ 5.22 µM).

And the MIC (Streptococcus pneumoniae [5]; [9])?
Its MIC is 0.25 µg/mL (≈ 0.326 µM).

What does the source list for CC[C@H]1OC(=O)/C(C)=C/[C@H](C)[C@@H](O[C@@H]2O[C@H](C)C[C@H](N(C)C)[C@H]2O)[C@@](C)(OC)C[C@@H](C)C(=O)[C@H](C)[C@H]2N(Cc3ccccc3)C(=O)O[C@]12C?
MIC (Staphylococcus aureus [1]; Staphylococcus aureus): 0.78 µg/mL (≈ 1.14 µM); MIC (Staphylococcus aureus [2]; Staphylococcus aureus): 0.78 µg/mL (≈ 1.14 µM); MIC (Streptococcus pyogenes [3]; Streptococcus pyogenes): 0.2 µg/mL (≈ 0.291 µM); MIC (Streptococcus pneumoniae [4]; Streptococcus pneumoniae): 2 µg/mL (≈ 2.91 µM); MIC (Streptococcus pneumoniae [5]; [9]): 0.25 µg/mL (≈ 0.364 µM)

For CC[C@H]1OC(=O)/C(C)=C/[C@H](C)[C@@H](O[C@@H]2O[C@H](C)C[C@H](N(C)C)[C@H]2O)[C@@](C)(OC)C[C@@H](C)C(=O)[C@H](C)[C@H]2NC(=O)O[C@@]21C (stereo in doubt; 7), which MIC (Staphylococcus aureus [2]) is on record?
The MIC was 25 µg/mL (≈ 41.9 µM).

What about the MIC (Streptococcus pyogenes [3]) of the same compound?
The MIC was 6.2 µg/mL (≈ 10.4 µM).

Which MIC (Haemophilus influenzae) does the source give for CC[C@H]1OC(=O)/C(C)=C/[C@H](C)[C@@H](O[C@@H]2O[C@H](C)C[C@H](N(C)C)[C@H]2O)[C@@](C)(OC)C[C@@H](C)C(=O)[C@H](C)[C@H]2N(CCCCc3ccccc3)C(=O)O[C@]12C here?
Its MIC is 32 µg/mL (≈ 43.9 µM).

What about the MIC (Staphylococcus aureus [1]; Staphylococcus aureus) of the same compound?
The MIC was 0.39 µg/mL (≈ 0.535 µM).

And the MIC ([6]; Staphylococcus aureus)?
The MIC was 50 µg/mL (≈ 68.6 µM).

And the MIC (Staphylococcus aureus [2]; Staphylococcus aureus)?
The MIC was 0.39 µg/mL (≈ 0.535 µM).

And the MIC (Streptococcus pyogenes [3]; Streptococcus pyogenes)?
The MIC was 0.39 µg/mL (≈ 0.535 µM).

What about the MIC (Streptococcus pyogenes [8]; Streptococcus pyogenes) of the same compound?
The MIC was 12.5 µg/mL (≈ 17.1 µM).
